Experimental data taken from ChEMBL document CHEMBL4177557, “Anti-inflammatory Flavan-3-ol-dihydroretrochalcones from Daemonorops draco” (J Nat Prod, 2017).

Assays:
Neutrophil [1] = assay: Inhibition of fMLP/CB-induced superoxide anion production in human neutrophils assessed as SOD-based ferricytochrome c reduction assay; type: functional, cell-based
In short: (§1)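 Isolated human neutrophils stimulated with fMLP plus cytochalasin B. Superoxide measured as SOD-inhibitable ferricytochrome c reduction. Azurophilic degranulation measured as elastase release. IC50, the concentration giving 50% inhibition, calculated by computer; mean ± SEM, n = 3–5; Student's t test.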

Neutrophil [2] = assay: Inhibition of fMLP/CB-induced elastase release in human neutrophils; type: functional, cell-based; in short: as §1

Row | IC50 (Neutrophil [1]) [µM] | IC50 (Neutrophil [2]) [µM] | Compound
1 | > 10 | > 10 | COC1=C(CCC(=O)c2ccccc2)C(=O)[C@@H]2C(=O)[C@H]1[C@H]1c3c(cc(O)c(C)c3OC)O[C@]2(c2ccccc2)[C@@H]1O
2 | 0.4 | 1.5 | O=c1cc(N2CCOCC2)oc2c(-c3ccccc3)cccc12 [LY-294002]
3 | > 10 | > 10 | COC1=CC(=O)[C@]2(C)C(=O)[C@@]1(CCC(=O)c1ccccc1)[C@H]1c3c(cc(O)c(C)c3OC)O[C@]2(c2ccccc2)[C@@H]1O
4 | 3.1 | 4.5 | COC1=CC(=O)C(C)=C2O[C@]3(c4ccccc4)Oc4cc(O)c(C)c(OC)c4[C@@H]([C@H]3O)[C@]12CCC(=O)c1ccccc1
